Source: PMC5673027 (International Journal of Oncology, 2017)
“Also recorded” adds a separate entry of the source.

Experiments:
[1] = target: CDK1/cyclin B1 (Homo sapiens, UniProt P06493); assay: In vitro CDK1 kinase assay; format: biochemical; conditions: for effect on CDK1 enzyme activity (in words): in vitro kinase assay, H1 histone phosphorylation; for inhibition of CDK1 enzyme activity: quantification of band intensities, Fig. 1C/D, H1 histones
How it was run: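 Purified CDK1/cyclin B1 complex in kit reaction buffer, pre-incubated with test compound at various concentrations for 10 min at room temperature. Phosphorylation run with 15 µM ATP, 2 µCi [γ-32P]ATP and 5 µg H1 histone at 30°C for 20 min, then stopped with 20 mM EDTA (final). Products resolved by 10% SDS-PAGE and autoradiographed; bands quantified as percent of control. Done 3–6 independent times.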

[2] = target: CDK6/cyclin D1 (Homo sapiens, UniProt Q00534); assay: In vitro CDK6 kinase assay; format: biochemical; conditions: for effect on CDK6 enzyme activity (in words): 0.5 mM (Fig. 7G, H), Rb substrate; for inhibition at 500 µM: read-out: inhibition of CDK6 activity
How it was run: (§1)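 Kinases were purified CDK2/cyclin A2, CDK4/cyclin D1 and CDK6/cyclin D1, each pre-incubated with test compound for 10 min at room temperature, mostly at 0.5 mM, with some dose series. Reaction used 15 µM ATP, 2 µCi [γ-32P]ATP and 5 µg protein substrate (H1 histone for CDK2) at 30°C for 20 min, stopped with 20 mM EDTA. Read by SDS-PAGE autoradiography, bands expressed as percent of control.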

[3] = target: T1, CDK2/cyclin A2 (Homo sapiens, UniProt P24941); assay: In vitro CDK2 kinase assay; format: biochemical; conditions: for effect on CDK2 enzyme activity (in words): 0.5 mM (Fig. 7), pre-incubated 10 min, H1 histones
How it was run: as §1

[4] = MTT cytotoxicity assay; format: cell-based, human; conditions: human, HCT-116 colorectal carcinoma cells
How it was run: (§2)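 HCT-116 cells kept in McCoy's 5A with 10% FBS, seeded overnight at 20,000 cells/well, then exposed to test compounds at various concentrations for 72 h. Viability read by MTT. IC50 taken from the concentration series. Experiments repeated 3–6 times independently.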

[5] = system: HCT-116 cells; assay: MTT cytotoxicity assay; format: cell-based, human; conditions: Homo sapiens, HCT-116, 72 h, read-out: MTT assay HCT-116 72 h (IC50)
How it was run: as §2

[6] = target: CDK4/cyclin D1 (Homo sapiens, UniProt P11802); assay: In vitro CDK4 kinase assay; format: biochemical; conditions: for effect on CDK4 enzyme activity (in words): 0.5 mM (Fig. 7E, F), Rb substrate
How it was run: as §1

[7] = cited from earlier work
[8] = target: T1, CDK2/cyclin A2; conditions: in vitro kinase assays; cited from earlier work
[9] = target: cellular CDK1 in HCT-116 cells (Homo sapiens, UniProt P06493); assay: Acetylation of cellular CDK1 in HCT-116 cells; format: cell-based; conditions: 0.25–2.5 mM, 12 h
[10] = CDK1 IC50, Table III, purified CDK1 enzyme
[11] = CDK1 IC50, text, dose-dependent inhibition, Fig. 1E-H

CDK6/cyclin D1, sequence (Q00534 whole entry): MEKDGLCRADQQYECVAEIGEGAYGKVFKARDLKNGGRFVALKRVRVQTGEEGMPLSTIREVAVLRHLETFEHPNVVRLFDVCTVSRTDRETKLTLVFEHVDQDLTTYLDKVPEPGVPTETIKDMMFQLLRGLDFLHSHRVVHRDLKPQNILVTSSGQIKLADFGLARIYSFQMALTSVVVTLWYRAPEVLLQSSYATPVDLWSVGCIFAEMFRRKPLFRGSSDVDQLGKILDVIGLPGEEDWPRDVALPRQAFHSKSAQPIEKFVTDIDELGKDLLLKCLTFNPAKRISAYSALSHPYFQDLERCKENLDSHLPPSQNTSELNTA
CDK6/cyclin D1, sequence (P24385 whole entry partner): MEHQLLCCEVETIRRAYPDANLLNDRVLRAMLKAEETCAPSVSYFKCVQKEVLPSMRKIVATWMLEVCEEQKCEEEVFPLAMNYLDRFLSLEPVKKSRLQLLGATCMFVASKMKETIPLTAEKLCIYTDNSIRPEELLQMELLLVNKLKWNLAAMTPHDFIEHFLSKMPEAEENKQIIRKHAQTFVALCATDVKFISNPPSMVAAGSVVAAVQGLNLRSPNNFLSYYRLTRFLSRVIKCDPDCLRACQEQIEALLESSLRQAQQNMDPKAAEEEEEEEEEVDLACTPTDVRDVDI
CDK1/cyclin B1, sequence (P14635 whole entry): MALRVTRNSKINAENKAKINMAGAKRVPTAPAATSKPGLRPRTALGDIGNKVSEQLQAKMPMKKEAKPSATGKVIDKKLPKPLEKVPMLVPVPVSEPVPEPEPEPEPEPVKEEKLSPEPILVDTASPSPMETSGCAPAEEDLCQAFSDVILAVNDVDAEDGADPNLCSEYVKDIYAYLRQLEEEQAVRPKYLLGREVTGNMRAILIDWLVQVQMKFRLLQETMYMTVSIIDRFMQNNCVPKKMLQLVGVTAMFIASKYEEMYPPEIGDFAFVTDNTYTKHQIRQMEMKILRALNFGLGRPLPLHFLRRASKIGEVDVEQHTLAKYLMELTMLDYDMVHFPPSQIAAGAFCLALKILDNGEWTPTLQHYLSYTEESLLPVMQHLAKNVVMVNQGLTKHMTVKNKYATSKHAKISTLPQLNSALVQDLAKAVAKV
CDK1/cyclin B1, sequence (P06493 whole entry): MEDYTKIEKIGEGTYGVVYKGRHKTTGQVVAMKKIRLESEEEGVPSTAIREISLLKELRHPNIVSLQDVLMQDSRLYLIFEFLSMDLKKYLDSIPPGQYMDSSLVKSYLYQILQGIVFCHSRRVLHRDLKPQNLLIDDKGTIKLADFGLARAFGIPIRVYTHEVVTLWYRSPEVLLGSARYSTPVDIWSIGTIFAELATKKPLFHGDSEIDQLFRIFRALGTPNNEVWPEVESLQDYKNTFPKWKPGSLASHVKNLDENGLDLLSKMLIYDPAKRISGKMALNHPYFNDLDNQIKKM
CDK4/cyclin D1, sequence (P11802 whole entry): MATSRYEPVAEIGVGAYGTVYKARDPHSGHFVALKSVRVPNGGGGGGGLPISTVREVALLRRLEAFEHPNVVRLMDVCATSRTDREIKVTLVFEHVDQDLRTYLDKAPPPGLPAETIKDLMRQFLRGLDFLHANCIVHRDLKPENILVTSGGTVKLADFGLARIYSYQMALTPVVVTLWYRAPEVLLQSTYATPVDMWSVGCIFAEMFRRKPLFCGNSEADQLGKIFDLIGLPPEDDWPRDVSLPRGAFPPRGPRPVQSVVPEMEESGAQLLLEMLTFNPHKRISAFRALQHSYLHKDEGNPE
CDK4/cyclin D1, sequence (P24385 whole entry partner): as the sequence (P24385 whole entry partner) above
cellular CDK1 in HCT-116 cells, sequence (P06493 whole entry): as the sequence (P06493 whole entry) above

Row | SMILES | effect on CDK1 enzyme activity (in words) [1] | inhibition of CDK1 enzyme activity [1] [%] | effect on CDK6 enzyme activity (in words) [2] | effect on CDK2 enzyme activity (in words) [3] | effect on CDK4 enzyme activity (in words) [6] | other results
1 | O=C(O)c1ccc(O)c(O)c1 [3,4-DHBA] | did not show any inhibition; also recorded: failed to inhibit | – | – | – | – | –
2 | O=C(O)c1cc(O)c(O)c(O)c1 [3,4,5-THBA, gallic acid] | did not show any inhibitory effect; also recorded: failed to inhibit | – | – | – | – | –
3 | O=C(O)c1c(O)cccc1O [2,6-DHBA, 2,6-dihydroxybenzoic acid] | – | 65 | inhibited | did not inhibit; also recorded: either no or marginal effect | failed to inhibit; also recorded: either no or marginal effect | IC50 [1, 10]: 365 µM; IC50 [1, 11]: 365 µM; inhibition at 500 µM [2]: 37%; IC50 at 72 h [4]: 1900 µM; IC50 [5]: 1950 µM
4 | O=C(O)c1cccc(O)c1O [2,3-DHBA, 2,3-dihydroxy-benzoic acid] | – | 55 | inhibited | did not inhibit; also recorded: either no or marginal effect | failed to inhibit; also recorded: either no or marginal effect | IC50 [1, 10]: 386 µM; IC50 [1, 11]: 386 µM; inhibition at 500 µM [2]: 28%; IC50 at 72 h [4]: ~1800 µM; IC50 [5]: 1780 µM
5 | O=C(O)c1ccccc1 [benzoic acid, reference compound] | did not show any inhibition; also recorded: failed to inhibit | – | – | – | – | –
6 | O=C(O)c1c(O)cc(O)cc1O [2,4,6-THBA, 2,4,6-trihydroxybenzoic acid] | inhibited | – | inhibited | dose-dependent inhibition; also recorded: inhibited | inhibited | IC50 [1, 10]: 226 µM; inhibition at 500 µM [2]: 40%; IC50 [3]: ~300 µM; IC50 at 72 h [4]: 800 µM; IC50 [5]: 785 µM; inhibition at 500 µM ([6]; read-out: inhibition of CDK4 activity): 45%
7 | O=C(O)c1cc(O)cc(O)c1 [3,5-DHBA] | failed to inhibit | – | – | – | – | –
8 | O=C(O)c1ccccc1O [Salicylic acid, reference compound] | do not inhibit; also recorded: failed to inhibit | – | did not affect | did not inhibit | failed to inhibit | half-life ([7]; depending upon the dose): 4 to 6 h; conjugation with glycine to salicyluric acid ([7]; liver): 20–65%; effect on CDK2 enzyme activity (in words), previous study [8]: failed to inhibit
9 | O=C(O)c1cc(O)ccc1O [2,5-DHBA, 2,5-dihydroxybenzoic acid] | – | 22 | – | – | – | –
10 | CC(=O)Oc1ccccc1C(=O)O [Aspirin] | do not inhibit; also recorded: failed to inhibit | – | did not affect | did not inhibit | failed to inhibit | oral bioavailability [7]: 40–50%; acetylation of cellular CDK1 (in words) [9]: acetylated in aspirin treated samples in a dose-dependent fashion; effect on CDK2 enzyme activity (in words), previous study [8]: failed to inhibit
11 | CN1CC[C@H](c2c(O)cc(O)c3c(=O)cc(-c4ccccc4Cl)oc23)[C@H](O)C1 [flavopiridol, reference compound] | dose-dependently inhibited | – | – | – | – | –
12 | Nc1ccc(O)c(C(=O)O)c1 [5-aminosalicylic acid, reference compound] | did not show any inhibition | – | – | – | – | effect on CDK1 enzyme activity (in words) ([1]; listed as 5-amino-salicylic acid): failed to inhibit
13 | O=C(O)c1ccc(O)cc1O [2,4-DHBA, 2,4-dihydroxybenzoic acid] | – | 25 | – | – | – | –
